# ChEMBL document CHEMBL1122233, “Antihypertensive 9-substituted 1-oxa-4,9-diazaspiro[5.5]undecan-3-ones” (J Med Chem, 1983)
# How the values were obtained:
# Rattus norvegicus [1] = assay: (§1) Percentage fall in systolic blood pressure after 1 hr at 50 mg/kg given perorally; format: functional, Artery; details: route oral
# Outline: (§2)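 Male Okamoto-Aoki SHR, four per group, with a concurrent vehicle control group. Oral dosing in water (0.1 mL/10 g) on two consecutive mornings. After the day-2 dose, rats were restrained in a 30 °C chamber. Tail-cuff systolic pressure was taken at 1-4 h from four traces per rat. Result is % decrease versus control mean, by 1-tailed t test, p ≤ 0.05.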
# Rattus norvegicus [2] = assay: (§3) Percentage fall in systolic blood pressure after 3 hours at 50 mg/kg given perorally; format: functional, Artery; details: route oral; outline: as §2
# Rattus norvegicus [3] = assay: (§4) Percentage fall in systolic blood pressure after 4 hours at 50 mg/kg given perorally; format: functional, Artery; details: route oral; outline: as §2
# Rattus norvegicus [4] = assay: (§5) Percentage fall in systolic blood pressure after 2 hours at 50 mg/kg given perorally; format: functional, Artery; details: route oral; outline: as §2
# Rattus norvegicus [5] = assay: as §3; format: functional, organism-based; set-up: dose 50 mg/kg; details: Artery; outline: as §2
# Rattus norvegicus [6] = assay: as §4; format: functional, organism-based; set-up: dose 50 mg/kg; details: Artery; outline: as §2
# Rattus norvegicus [7] = assay: Percentage fall in systolic blood pressure after 2 hours at 12.5 mg/kg given perorally; format: functional, Artery; details: route oral; outline: as §2
# Rattus norvegicus [8] = assay: (§6) Percentage fall in systolic blood pressure after 3 hours at 12.5 mg/kg given perorally; format: functional, organism-based; set-up: dose 12.5 mg/kg; details: Artery; outline: as §2
# Rattus norvegicus [9] = assay: (§7) Percentage fall in systolic blood pressure after 4 hours at 12.5 mg/kg given perorally; format: functional, organism-based; set-up: dose 12.5 mg/kg; details: Artery; outline: as §2
# Rattus norvegicus [10] = assay: (§8) Percentage fall in systolic blood pressure after 1 hr at 12.5 mg/kg given perorally; format: functional, Artery; details: route oral; outline: as §2
# Rattus norvegicus [11] = assay: as §5; format: functional, organism-based; set-up: dose 50 mg/kg; details: Artery; outline: as §2
# Rattus norvegicus [12] = assay: as §1; format: functional, organism-based; set-up: dose 50 mg/kg; details: Artery
# Outline: (§9)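 Male Okamoto-Aoki spontaneously hypertensive rats, trained, in groups of four matched for mean systolic pressure; five treated groups and one vehicle control run concurrently. Oral dosing in water (solution or suspension, 0.1 mL/10 g) on two consecutive mornings. On day 2, rats were restrained at 30.0 ± 1.0 °C and tail-cuff systolic pressure recorded at 1–4 h; percent fall versus control, 1-tail t test, p ≤ 0.05.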
# Rattus norvegicus [13] = assay: Percentage fall in systolic blood pressure after 2 hr at 12.5 mg/kg given perorally; format: functional, organism-based; set-up: dose 12.5 mg/kg; details: Artery; outline: as §9
# Rattus norvegicus [14] = assay: Percentage fall in systolic blood pressure after 3 hr at 12.5 mg/kg given perorally; format: functional, organism-based; set-up: dose 12.5 mg/kg; details: Artery; outline: as §9
# Rattus norvegicus [15] = assay: (§10) Percentage fall in systolic blood pressure after 4 hr at 12.5 mg/kg given perorally; format: functional, organism-based; set-up: dose 12.5 mg/kg; details: Artery; outline: as §9
# Rattus norvegicus [16] = assay: as §8; format: functional, organism-based; set-up: dose 12.5 mg/kg; details: Artery; outline: as §9
# Rattus norvegicus [17] = assay: as §7; format: functional, Artery; details: route oral; outline: as §2
# Rattus norvegicus [18] = assay: as §6; format: functional, Artery; details: route oral; outline: as §2
# Rattus norvegicus [19] = assay: as §4; format: functional, organism-based; set-up: dose 50 mg/kg; details: Artery; outline: as §9; remark: listed apart in the source
# Rattus norvegicus [20] = assay: Percentage fall in systolic blood pressure after 1 hr at 25 mg/kg given perorally; format: functional, Artery; details: route oral; outline: as §9
# Rattus norvegicus [21] = assay: Percentage fall in systolic blood pressure after 4 hours at 25 mg/kg given perorally; format: functional, Artery; details: route oral; outline: as §9
# Rattus norvegicus [22] = assay: Percentage fall in systolic blood pressure after 2 hours at 25 mg/kg given perorally; format: functional, Artery; details: route oral; outline: as §9
# Rattus norvegicus [23] = assay: Percentage fall in systolic blood pressure after 2 hr at 25 mg/kg given perorally; format: functional, Artery; details: route oral; outline: as §9
# Rattus norvegicus [24] = assay: Percentage fall in systolic blood pressure after 3 hr at 25 mg/kg given perorally; format: functional, Artery; details: route oral; outline: as §9
# Rattus norvegicus [25] = assay: Percentage fall in systolic blood pressure after 3 hours at 25 mg/kg given perorally; format: functional, Artery; details: route oral; outline: as §9
# Rattus norvegicus [26] = assay: Percentage fall in systolic blood pressure after 4 hr at 25 mg/kg given perorally; format: functional, Artery; details: route oral; outline: as §9
# Rattus norvegicus [27] = assay: as §10; format: functional, Artery; details: route oral; outline: as §9
SMILES,Decrease in SBP (Rattus norvegicus [1]) [%],Decrease in SBP (Rattus norvegicus [2]) [%],Decrease in SBP (Rattus norvegicus [3]) [%],Decrease in SBP (Rattus norvegicus [4]) [%],Decrease in SBP (Rattus norvegicus [5]),Decrease in SBP (Rattus norvegicus [6]),also measured
CC(=O)NCC1CCN(CCc2c[nH]c3ccccc23)CC1,30,15,26,26,,,
O=C1COC2(CCN(CCc3c[nH]c4ccccc34)CC2)C(c2ccccc2)N1 (stereo not drawn),21,,,19,Not significant,Not significant,
CCC1NC(=O)COC12CCN(CCc1c[nH]c3ccccc13)CC2 (stereo not drawn),40,41,43,54,,,Decrease in SBP (Rattus norvegicus [7]): 25%; Decrease in SBP (Rattus norvegicus [8]): Not significant; Decrease in SBP (Rattus norvegicus [9]): Not significant; Decrease in SBP (Rattus norvegicus [10]): 21%
CC1N(C)C(=O)COC12CCN(CCc1c[nH]c3ccccc13)CC2 (stereo not drawn),29,,,22,Not significant,Not significant,
CCC1NC(=O)COC12CCN(CC(O)C1COc3ccccc3O1)CC2 (stereo not drawn),40,36,26,44,,,
COc1ccc(CCN2CCC3(CC2)CNC(=O)CO3)cc1OC,,,,,Not significant,Not significant,Decrease in SBP (Rattus norvegicus [11]): Not significant; Decrease in SBP (Rattus norvegicus [12]): Not significant
O=C1COC2(CCN(CCCOc3ccccc3)CC2)CN1,,,,,,,Decrease in SBP (Rattus norvegicus [13]): Not significant; Decrease in SBP (Rattus norvegicus [14]): Not significant; Decrease in SBP (Rattus norvegicus [15]): Not significant; Decrease in SBP (Rattus norvegicus [16]): Not significant
O=C1COC2(CCN(C3CCc4ccccc4C3)CC2)CN1 (stereo not drawn),28,23,20,24,,,
CC1OC2(CCN(CCc3c[nH]c4ccccc34)CC2)CN(C)C1=O (stereo not drawn),32,,,,Not significant,Not significant,Decrease in SBP (Rattus norvegicus [11]): Not significant
COC1(CNC(=O)c2ccccc2)CCN(CCc2c[nH]c3ccccc23)CC1,30,22,,28,,Not significant,
CCN1CC2(CCN(CCc3c[nH]c4ccccc34)CC2)OCC1=O,55,28,42,33,,,Decrease in SBP (Rattus norvegicus [17]): 21%; Decrease in SBP (Rattus norvegicus [7]): 33%; Decrease in SBP (Rattus norvegicus [18]): 30%; Decrease in SBP (Rattus norvegicus [10]): 22%
COc1ccc(CCN2CCC3(CC2)CNC(=O)CO3)cc1,,,,,,,Decrease in SBP (Rattus norvegicus [13]): Not significant; Decrease in SBP (Rattus norvegicus [14]): Not significant; Decrease in SBP (Rattus norvegicus [15]): Not significant; Decrease in SBP (Rattus norvegicus [16]): Not significant
O=C1COC2(CCN(CC(O)c3ccccc3)CC2)CN1 (stereo not drawn),,,,,Not significant,,Decrease in SBP (Rattus norvegicus [19]): Not significant; Decrease in SBP (Rattus norvegicus [11]): Not significant; Decrease in SBP (Rattus norvegicus [12]): Not significant
O=C1COC2(CCN(CCc3c[nH]c4ccccc34)CC2)CN1Cc1ccccc1,18,,,,Not significant,Not significant,Decrease in SBP (Rattus norvegicus [11]): Not significant
COc1cc2c(cc1OC)[C@@H]1C[C@@]3(CCN1CC2)CN(C)C(=O)CO3,,,,,Not significant,Not significant,Decrease in SBP (Rattus norvegicus [11]): Not significant; Decrease in SBP (Rattus norvegicus [12]): Not significant
COC1(CNC(C)=O)CCN(CCc2c[nH]c3ccccc23)CC1,17,,,,Not significant,Not significant,Decrease in SBP (Rattus norvegicus [11]): Not significant
CC1NC(=O)COC12CCN(CCc1c[nH]c3ccccc13)CC2 (stereo not drawn),56,41,50,48,,,Decrease in SBP (Rattus norvegicus [7]): 36%; Decrease in SBP (Rattus norvegicus [9]): Not significant; Decrease in SBP (Rattus norvegicus [18]): 24%; Decrease in SBP (Rattus norvegicus [10]): 24%
O=C1COC2(CCN(CCC(=O)c3ccc(F)cc3)CC2)CN1,,,,,,,Decrease in SBP (Rattus norvegicus [20]): 27%; Decrease in SBP (Rattus norvegicus [21]): 20%; Decrease in SBP (Rattus norvegicus [22]): 24%

SMILES,Decrease in SBP (Rattus norvegicus [1]) [%],Decrease in SBP (Rattus norvegicus [2]) [%],Decrease in SBP (Rattus norvegicus [3]) [%],Decrease in SBP (Rattus norvegicus [4]) [%],Decrease in SBP (Rattus norvegicus [5]),Decrease in SBP (Rattus norvegicus [6]),also measured
CCCN1CC2(CCN(CCc3c[nH]c4ccccc34)CC2)OCC1=O,47,22,39,22,,,Decrease in SBP (Rattus norvegicus [17]): 16%; Decrease in SBP (Rattus norvegicus [7]): 26%; Decrease in SBP (Rattus norvegicus [18]): 24%; Decrease in SBP (Rattus norvegicus [10]): 18%
NCC1CCN(CCc2c[nH]c3ccccc23)CC1,20,,20,24,Not significant,,
CN1CC2(CCN(CC(O)C3COc4ccccc4O3)CC2)OCC1=O (stereo in doubt; 60),,,,,,,Decrease in SBP (Rattus norvegicus [23]; 25 mg/kg): 33%; Decrease in SBP (Rattus norvegicus [20]): 41%; Decrease in SBP (Rattus norvegicus [24]; 25 mg/kg): 17%
CN1CC2(CCN(CCc3c[nH]c4ccccc34)CC2)OCC1=O,50,34,26,44,,,Decrease in SBP (Rattus norvegicus [17]): 17%; Decrease in SBP (Rattus norvegicus [7]): 19%; Decrease in SBP (Rattus norvegicus [18]): 20%; Decrease in SBP (Rattus norvegicus [10]): 25%
CCC1OC2(CCN(CCc3c[nH]c4ccccc34)CC2)CN(C)C1=O (stereo not drawn),16,,,,Not significant,Not significant,Decrease in SBP (Rattus norvegicus [11]): Not significant
O=C1COC2(CCN(CCc3c[nH]c4ccccc34)CC2)CN1c1cccc(F)c1,,,,,,,Decrease in SBP (Rattus norvegicus [25]): 22%; Decrease in SBP (Rattus norvegicus [20]): 29%; Decrease in SBP (Rattus norvegicus [21]): 18%; Decrease in SBP (Rattus norvegicus [22]): 31%
CC1OC2(CCN(CCc3c[nH]c4ccccc34)CC2)CNC1=O (stereo not drawn),30,21,26,36,,,
CCC1OC2(CCN(CCc3c[nH]c4ccccc34)CC2)CNC1=O (stereo not drawn),26,15,,23,,Not significant,
CCN1C(=O)COC2(CCN(CCc3c[nH]c4ccccc34)CC2)C1C (stereo not drawn),20,,,,Not significant,Not significant,Decrease in SBP (Rattus norvegicus [11]): Not significant
CCN1CC2(CCN(CCCC(=O)c3ccc(F)cc3)CC2)OCC1=O,,,,,,,Decrease in SBP (Rattus norvegicus [25]): 27%; Decrease in SBP (Rattus norvegicus [20]): 35%; Decrease in SBP (Rattus norvegicus [21]): 13%; Decrease in SBP (Rattus norvegicus [22]): 31%
O=C(NCC1CCN(CCc2c[nH]c3ccccc23)CC1)c1ccccc1,,30,32,27,,,Decrease in SBP (Rattus norvegicus [12]): Not significant
O=C1COC2(CCN(CCc3ccc(Cl)cc3)CC2)CN1,,,,,,,Decrease in SBP (Rattus norvegicus [13]): Not significant; Decrease in SBP (Rattus norvegicus [14]): Not significant; Decrease in SBP (Rattus norvegicus [15]): Not significant; Decrease in SBP (Rattus norvegicus [16]): Not significant
O=C1COC2(CCN(CCCC(=O)c3ccc(F)cc3)CC2)CN1,,,,,,,Decrease in SBP (Rattus norvegicus [23]): 33%; Decrease in SBP (Rattus norvegicus [26]): 30%; Decrease in SBP (Rattus norvegicus [20]): 50%; Decrease in SBP (Rattus norvegicus [13]): Not significant; Decrease in SBP (Rattus norvegicus [24]): 29%; Decrease in SBP (Rattus norvegicus [14]): Not significant; Decrease in SBP (Rattus norvegicus [27]): 18%; Decrease in SBP (Rattus norvegicus [16]): Not significant
COCC(=O)NCC1CCN(CCc2c[nH]c3ccccc23)CC1,20,13,26,18,,,
O=C1COC2(CCN(CCc3ccc(F)cc3)CC2)CN1,,,,,,,Decrease in SBP (Rattus norvegicus [13]): Not significant; Decrease in SBP (Rattus norvegicus [14]): Not significant; Decrease in SBP (Rattus norvegicus [15]): Not significant; Decrease in SBP (Rattus norvegicus [16]): Not significant
CCC(=O)NCC1CCN(CCc2c[nH]c3ccccc23)CC1,23,15,,23,,Not significant,
CN1CC2(CCN(CC(O)C3COc4ccccc4O3)CC2)OCC1=O (stereo in doubt; 61),,,,,,,Decrease in SBP (Rattus norvegicus [14]): Not significant
CCC1N(C)C(=O)COC12CCN(CCc1c[nH]c3ccccc13)CC2 (stereo not drawn),,,,,Not significant,Not significant,Decrease in SBP (Rattus norvegicus [11]): Not significant; Decrease in SBP (Rattus norvegicus [12]): Not significant
